The source made the active and inactive calls. The calls are words filed in the database; no cut-off is given here.
How the values were obtained:
[1] = tested on: Staphylococcus aureus; test: Antibacterial activity against Staphylococcus aureus TISTR517 at up to 300 ug/ml after 8 to 12 hrs by colorimetric microdilution broth technique; type: functional, organism-based
Procedure, shortened: (§1)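 Broth microdilution in RPMI1640. Bacterial suspension in RPMI1640 is mixed with 1% Alamar Blue. Sample dissolved in DMSO at 25 mg/ml (stock) is added to the first row, then serially diluted two-fold down the plate to 128-fold. Plates are incubated at 37 °C for 8–12 h. MIC is the lowest concentration preventing the Alamar Blue change from blue to red. At least three repeats.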

[2] = tested on: Bacillus subtilis; test: Antibacterial activity against Bacillus subtilis at up to 300 ug/ml after 8 to 12 hrs by colorimetric microdilution broth technique; type: functional, organism-based; procedure, shortened: as §1
[3] = tested on: Enterococcus faecalis; test: Antibacterial activity against vancomycin-resistant Enterococcus faecalis ATCC 51299 at up to 300 ug/ml after 8 to 12 hrs by colorimetric microdilution broth technique; type: functional, organism-based
Procedure, shortened: (§2)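 Broth microdilution with a colorimetric read-out. Bacteria were suspended in RPMI1640 with 1% Alamar Blue. Compound was dissolved in DMSO as a 25 mg/ml stock and added to the first row, then serially halved to a 128-fold final dilution. Plates were incubated at 37 °C for 8–12 h. MIC was the lowest concentration preventing the blue-to-red indicator change. Each assay was run at least three times.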

[4] = tested on: Enterococcus faecalis; test: Antibacterial activity against Enterococcus faecalis TISTR459 at up to 300 ug/ml after 8 to 12 hrs by colorimetric microdilution broth technique; type: functional, organism-based; procedure, shortened: as §1
[5] = tested on: Pseudomonas aeruginosa; test: Antibacterial activity against Pseudomonas aeruginosa at up to 300 ug/ml after 8 to 12 hrs by colorimetric microdilution broth technique; type: functional, organism-based; procedure, shortened: as §1
[6] = tested on: Salmonella typhi; test: Antibacterial activity against Salmonella typhi at up to 300 ug/ml after 8 to 12 hrs by colorimetric microdilution broth technique; type: functional, organism-based; details: Salmonella enterica subsp. enterica serovar Typhi; procedure, shortened: as §2
[7] = tested on: Shigella sonnei; test: Antibacterial activity against Shigella sonnei at up to 300 ug/ml after 8 to 12 hrs by colorimetric microdilution broth technique; type: functional, organism-based; procedure, shortened: as §1
[8] = tested on: Staphylococcus aureus; test: Antibacterial activity against methicillin-resistant Staphylococcus aureus ATCC 43300 after 8 to 12 hrs by colorimetric microdilution broth technique; type: functional; procedure, shortened: as §2
[9] = tested on: Shigella sonnei; test: Antibacterial activity against Shigella sonnei after 8 to 12 hrs by colorimetric microdilution broth technique; type: functional; procedure, shortened: as §1
[10] = tested on: Staphylococcus aureus; test: Antibacterial activity against Staphylococcus aureus TISTR517 after 8 to 12 hrs by colorimetric microdilution broth technique; type: functional; procedure, shortened: as §1
[11] = tested on: Bacillus subtilis; test: Antibacterial activity against Bacillus subtilis after 8 to 12 hrs by colorimetric microdilution broth technique; type: functional; procedure, shortened: as §1
[12] = tested on: Enterococcus faecalis; test: Antibacterial activity against vancomycin-resistant Enterococcus faecalis ATCC 51299 after 8 to 12 hrs by colorimetric microdilution broth technique; type: functional; procedure, shortened: as §2
[13] = tested on: Enterococcus faecalis; test: Antibacterial activity against Enterococcus faecalis TISTR459 after 8 to 12 hrs by colorimetric microdilution broth technique; type: functional; procedure, shortened: as §2
[14] = tested on: Pseudomonas aeruginosa; test: Antibacterial activity against Pseudomonas aeruginosa after 8 to 12 hrs by colorimetric microdilution broth technique; type: functional; procedure, shortened: as §1
[15] = tested on: Salmonella typhi; test: Antibacterial activity against Salmonella typhi after 8 to 12 hrs by colorimetric microdilution broth technique; type: functional, Salmonella enterica subsp. enterica serovar Typhi; details: Salmonella enterica; procedure, shortened: as §2

Row | Compound | MIC [8] [µg/mL] | MIC [9] [µg/mL] | MIC [11] [µg/mL] | MIC [12] [µg/mL] | MIC [13] [µg/mL] | other results
1 | CCOc1ccc(/C=C/c2cccc[n+]2C)cc1 |  |  |  |  |  | MIC [1]: inactive; MIC [2]: inactive; MIC [3]: inactive; MIC [4]: inactive; MIC [5]: inactive; MIC [6]: inactive; MIC [7]: inactive
2 | CCOc1ccc(/C=C/c2cccc[n+]2C)cc1.[I-] | 37.5 | 300 |  |  |  | 
3 | CCOc1ccc(/C=C/c2cccc[n+]2C)cc1.COc1ccc(S(=O)(=O)[O-])cc1 | 150 |  |  |  |  | 
4 | CN(C)c1ccc(/C=C/c2ccc3ccccc3[n+]2C)cc1.O=S(=O)([O-])c1ccc(Cl)cc1 | 2.34 | 2.34 | 2.34 | 2.34 | 2.34 | MIC [10]: 2.34 µg/mL; MIC [14]: 300 µg/mL; MIC [15]: 300 µg/mL
5 | CCOc1ccc(/C=C/c2ccc3ccccc3[n+]2C)cc1.Cc1ccc(S(=O)(=O)[O-])cc1 | 2.34 | 150 | 9.37 | 37.5 | 37.5 | 
6 | CCOc1ccc(/C=C/c2ccc3ccccc3[n+]2C)cc1.O=S(=O)([O-])c1ccc(Cl)cc1 | 2.34 | 300 | 75 | 150 | 75 | 
7 | CCOc1ccc(/C=C/c2ccc3ccccc3[n+]2C)cc1.COc1ccc(S(=O)(=O)[O-])cc1 [listing 1 of 2 here] |  |  |  |  |  | MIC [1]: inactive; MIC [5]: inactive; MIC [6]: inactive
8 | CN(C)c1ccc(/C=C/c2cccc[n+]2C)cc1.Nc1ccc(S(=O)(=O)[O-])cc1 | 37.5 |  |  | 300 |  | 
9 | CCOc1ccc(/C=C/c2ccc3ccccc3[n+]2C)cc1.Nc1ccc(S(=O)(=O)[O-])cc1 |  |  |  |  |  | MIC [5]: inactive
10 | CN(C)c1ccc(C=Cc2cccc[n+]2C)cc1.[I-] | 37.5 | 300 | 300 | 300 | 300 | MIC [10]: 300 µg/mL; MIC [14]: 300 µg/mL; MIC [15]: 300 µg/mL
11 | CN(C)c1ccc(/C=C/c2cccc[n+]2C)cc1.O=S(=O)([O-])c1ccc(Br)cc1 [listing 1 of 2 here] | 75 |  |  |  |  | 
12 | CCOc1ccc(/C=C/c2cccc[n+]2C)cc1.O=S(=O)([O-])c1ccc(Cl)cc1 | 75 |  |  |  |  | 
13 | CCOc1ccc(/C=C/c2ccc3ccccc3[n+]2C)cc1.COc1ccc(S(=O)(=O)[O-])cc1 [listing 2 of 2 here] | 2.34 | 150 | 18.8 | 18.8 | 75 | 
14 | CN(C)c1ccc(/C=C/c2cccc[n+]2C)cc1.O=S(=O)([O-])c1ccc(Br)cc1 [listing 2 of 2 here] |  |  |  |  |  | MIC [1]: inactive; MIC [2]: inactive; MIC [3]: inactive; MIC [4]: inactive; MIC [5]: inactive; MIC [6]: inactive; MIC [7]: inactive
15 | CN(C)c1ccc(/C=C/c2ccc3ccccc3[n+]2C)cc1.COc1ccc(S(=O)(=O)[O-])cc1 | 2.34 | 150 | 75 | 150 | 150 | 
16 | CCOc1ccc(/C=C/c2cccc[n+]2C)cc1.O=S(=O)([O-])c1ccc(Br)cc1 [listing 1 of 2 here] |  |  |  |  |  | MIC [1]: inactive; MIC [2]: inactive; MIC [3]: inactive; MIC [4]: inactive; MIC [5]: inactive
17 | CCOc1ccc(/C=C/c2ccc3ccccc3[n+]2C)cc1.O=S(=O)([O-])c1ccc(Br)cc1 | 2.34 | 75 | 18.8 | 18.8 | 37.5 | MIC [10]: 300 µg/mL
18 | CCOc1ccc(/C=C/c2cccc[n+]2C)cc1.O=S(=O)([O-])c1ccc(Br)cc1 [listing 2 of 2 here] | 18.8 | 300 |  |  |  | MIC [15]: 300 µg/mL
19 | CN(C)c1ccc(/C=C/c2ccc3ccccc3[n+]2C)cc1.[I-] | 9.37 | 4.68 | 9.37 | 4.68 | 18.8 | MIC [10]: 18.8 µg/mL; MIC [14]: 300 µg/mL; MIC [15]: 300 µg/mL

Reference: ChEMBL document CHEMBL1240464, “Synthesis, structure and in vitro antibacterial activities of new hybrid disinfectants quaternary ammonium compounds: pyridinium and quinolinium stilbene benzenesulfonates” (2010)
